Calls of active or inactive are those of the source. No cut-off for these calls is given here.
What was measured:
[1] = tested on: Jurkat; assay: Cell cycle arrest in human Jurkat cells assessed as accumulation at G2/M phase at 15 to 30 nM after 24 hrs by propidium iodide staining-based flow cytometric analysis relative to control; format: functional
Method in brief: (§1)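 Jurkat cells treated for 24 h, fixed, PI-labelled and analysed by flow cytometry for cell-cycle phase distribution. Mean of three independent experiments.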

[2] = tested on: HeLa; assay: Induction of DNA damage in human HeLa cells assessed as upregulation of gamma-H2A.X protein expression at 100 nM after 24 hrs by Western blot analysis; format: functional, cell-based
Method in brief: (§2)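 HeLa cultures treated 24 or 48 h, washed in cold PBS, lysed 30 min at 0 °C, clarified at 15000g. 20 μg protein run on 7.5−15% gradient SDS-PAGE and blotted to PVDF. Primary antibodies 2 h at room temperature, peroxidase secondary 60 min, ECL detection. Membranes stripped and reprobed for β-actin as loading control.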

[3] = tested on: L1210; assay: Cytotoxicity against mouse L1210 cells assessed as growth inhibition after 48 hrs by coulter counting analysis; format: functional, cell-based; details: L1210, 48 h
Method in brief: (§3)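 Cells suspended at (3−5) × 10⁵ cells/mL and mixed 1:1 with compound dilutions. Incubated 48 h at 37 °C, counted with a Coulter counter. IC₅₀ = concentration inhibiting proliferation by 50%. Mean of at least three independent experiments.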

[4] = molecular target: T1, M-phase inducer phosphatase 3 (Homo sapiens) (UniProt P30307); assay: Increase of cdc25c phosphorylation at Ser216 in human HeLa cells at 10 to 100 nM after 48 hrs by Western blot analysis; format: cell-based; method in brief: as §2
T1 sequence (whole entry): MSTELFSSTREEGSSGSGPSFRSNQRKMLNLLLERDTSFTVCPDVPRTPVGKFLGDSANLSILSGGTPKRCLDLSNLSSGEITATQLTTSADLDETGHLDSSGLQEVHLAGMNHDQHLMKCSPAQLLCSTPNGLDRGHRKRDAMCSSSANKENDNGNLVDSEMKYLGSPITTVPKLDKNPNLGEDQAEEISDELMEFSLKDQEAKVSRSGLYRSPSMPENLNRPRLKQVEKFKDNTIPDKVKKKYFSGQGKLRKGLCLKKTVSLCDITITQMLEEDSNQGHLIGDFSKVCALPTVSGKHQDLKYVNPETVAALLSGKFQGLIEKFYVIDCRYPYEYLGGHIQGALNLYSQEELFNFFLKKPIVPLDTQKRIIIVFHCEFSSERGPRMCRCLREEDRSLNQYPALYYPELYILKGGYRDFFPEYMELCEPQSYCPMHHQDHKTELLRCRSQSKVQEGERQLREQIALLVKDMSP

[5] = Selectivity ratio of IC50 for HUVEC to IC50 for human HeLa cells; format: ADME, cell-based; details: HUVEC and HeLa cells, read-out: Ratio IC50
[6] = tested on: HeLa; assay: Induction of mitochondrial membrane depolarization in human HeLa cells after 24 to 48 hrs by JC-1 staining-based fluorescence assay; format: functional, cell-based
Method in brief: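 HeLa cells treated 24 or 48 h, then stained with JC-1. Cells with depolarised mitochondria quantified by flow cytometry. Mean of three independent experiments.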

[7] = tested on: HeLa; assay: Induction of DNA damage in human HeLa cells assessed as upregulation of gamma-H2A.X protein expression at 10 nM after 48 hrs by Western blot analysis; format: functional, cell-based; method in brief: as §2
[8] = tested on: MNNG-HOS; assay: Antitumor activity against human MNNG-HOS cells xenografted in Balb/c-nu mouse assessed as tumor growth inhibition at 50 mg/kg, ip measured after 3 days; format: functional, organism-based; set-up: dose 50 mg/kg; details: HOS-TE85
[9] = molecular target: Tubulin (Homo sapiens) (UniProt P68371+Q9H4B7+P0DPH7+P68366+Q13509+Q71U36+P04350+Q3ZCM7+P07437+P68363+Q9BQE3+Q6PEY2+Q13885+Q9BVA1+Q9BUF5); assay: Displacement of [3H]-colchicine from tubulin (unknown origin) at 5 uM after 10 mins relative to control; format: protein-complex assay
[10] = tested on: HUVEC; assay: Cytotoxicity against HUVEC assessed as growth inhibition after 72 hrs by MTT assay; format: cell-based; details: Homo sapiens
Method in brief: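 HUVECs were detached with EDTA/trypsin at confluence, and only passages 1–6 were used. Cells were exposed to varying compound concentrations, and viability was read by MTT after 72 h. IC50 is the concentration reducing cell growth by 50%, as the mean of three independent experiments.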

[11] = tested on: HeLa; assay: Downregulation of cdc25c protein expression in human HeLa cells at 10 to 100 nM after 24 to 48 hrs by Western blot analysis; format: functional, cell-based; method in brief: as §2
[12] = Cytotoxicity against human Molt4/C8 cells assessed as growth inhibition after 48 hrs by coulter counting analysis; format: functional, cell-based; details: MOLT-4, 48 h; method in brief: as §3
[13] = Inhibition of bovine brain tubulin polymerization preincubated for 15 mins followed by GTP addition measured for 20 mins by turbidometric analysis; set-up: species or system Bos taurus
[14] = tested on: PBL; assay: Cytotoxicity against resting phase of human PBL assessed as growth inhibition after 72 hrs by MTT assay; format: cell-based
Method in brief: (§4)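 Human PBL from healthy donors were isolated on a density gradient, washed, and held overnight in RPMI-1640 with 10% FBS. For proliferating cultures, nonadherent cells were resuspended at 5 × 10⁵ cells/mL with 2.5 μg/mL PHA; resting PBL received no PHA. Cells were exposed to varying compound concentrations, and viability was read by MTT after 72 h. IC50 is the concentration reducing growth by 50%, as the mean of three independent experiments.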

[15] = tested on: HeLa; assay: Cytotoxicity against human HeLa cells assessed as growth inhibition after 48 hrs by coulter counting analysis; format: functional, cell-based
[16] = Selectivity ratio of IC50 for HUVEC to IC50 for human CEM/0 cells; format: ADME, cell-based; details: HUVEC and CEM/0 cells, read-out: Ratio IC50
[17] = tested on: PBL; assay: Cytotoxicity against PHA-stimulated human PBL assessed as growth inhibition after 72 hrs by MTT assay; format: cell-based; method in brief: as §4
[18] = molecular target: Cyclin-dependent kinase 1 (Homo sapiens) (UniProt P06493); assay: Decrease of cdc2 protein phosphorylation at Tyr15 in human HeLa cells at 10 to 100 nM after 24 to 48 hrs by Western blot analysis; format: cell-based; method in brief: as §2
[19] = tested on: HeLa; assay: Induction of apoptosis in human HeLa cells assessed as caspase-9 cleavage at 10 to 100 nM after 24 to 48 hrs by Western blot analysis; format: functional, cell-based; method in brief: as §2
[20] = tested on: HeLa; assay: Induction of apoptosis in human HeLa cells after 24 to 48 hrs by annexin-V-FITC/propidium iodide staining-based flow cytometric analysis; format: functional, cell-based
Method in brief: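 HeLa cells treated 24 or 48 h, stained with annexin-V-FITC and PI, analysed by flow cytometry. Excitation 488 nm; emission 525 nm for FITC, 585 nm for PI. Gating separates live, early apoptotic, late apoptotic and necrotic cells. Mean of three independent experiments.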

[21] = molecular target: T1, M-phase inducer phosphatase 3 (Homo sapiens); assay: Increase of cdc25c phosphorylation at Ser216 in human HeLa cells at 10 to 100 nM after 24 hrs by Western blot analysis; format: cell-based; method in brief: as §2
[22] = tested on: Jurkat; assay: Cell cycle arrest in human Jurkat cells assessed as reduction in S phase up to 60 nM after 24 hrs by propidium iodide staining-based flow cytometric analysis relative to control; format: functional; method in brief: as §1
[23] = tested on: HeLa; assay: Induction of mitochondrial ROS generation in human HeLa cells at 15 to 250 nM by H2-DCFDA staining-based flow cytometric analysis; format: functional, cell-based; details: TDE = time-dependent effect
Method in brief: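 HeLa cells incubated 24 or 48 h with compound, stained with H₂-DCFDA, and intracellular ROS measured by flow cytometry. Mean of three independent experiments.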

Cyclin-dependent kinase 1 (Homo sapiens), sequence (P06493 whole entry, looked up): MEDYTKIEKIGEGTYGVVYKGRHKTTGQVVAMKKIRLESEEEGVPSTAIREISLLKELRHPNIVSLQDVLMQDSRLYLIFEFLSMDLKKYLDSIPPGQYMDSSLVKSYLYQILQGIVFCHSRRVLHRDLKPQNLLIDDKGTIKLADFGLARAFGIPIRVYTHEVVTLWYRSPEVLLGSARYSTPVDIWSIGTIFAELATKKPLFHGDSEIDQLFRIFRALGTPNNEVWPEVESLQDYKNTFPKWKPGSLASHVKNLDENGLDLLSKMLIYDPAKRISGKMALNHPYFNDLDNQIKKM

For `COc1cc(C(=O)c2cc3cc(N)cc(OC)c3s2)cc(OC)c1OC`, the Activity [1] was 40%, the Activity [2] was “Active” and the IC50 [3] was 0.005 µM. The Activity [4] was “inactive”, the selectivity ratio [5] was 460 and the Activity [6] was “Dose-dependent effect”. The Activity [7] was “Active”, the TGI [8] was “Active” and the inhibition [9] was 97%. For the same compound, the IC50 [10] was 5.5 µM, the Activity [11] was “Active” and the IC50 [12] was 0.0026 µM. It also gave an IC50 [13] of 0.52 µM, an IC50 [14] of 24.7 µM and an IC50 [15] of 0.008 µM. The selectivity ratio [16] was 460, the IC50 [17] was 20.6 µM and the Activity [18] was “Active”. For the same compound, the Activity [19] was “Active”, the Activity [20] was “Dose-dependent effect” and the Activity [21] was “Active”. For the same compound, the Activity [22] was “Active” and the Activity [23] was “tde”.
